The source made the active and inactive calls. No cut-off for these calls is given here.
Columns and labels:
[1] = biological target: T1, Proteasome Macropain subunit MB1 (Homo sapiens, UniProt P28074); experiment: Inhibition of human 20S proteasome chymotrypsin like activity using Suc-Leu-Leu-Val-Tyr-AMC as substrate measured over 10 mins by fluorescence assay
T1 sequence (P28074 whole entry): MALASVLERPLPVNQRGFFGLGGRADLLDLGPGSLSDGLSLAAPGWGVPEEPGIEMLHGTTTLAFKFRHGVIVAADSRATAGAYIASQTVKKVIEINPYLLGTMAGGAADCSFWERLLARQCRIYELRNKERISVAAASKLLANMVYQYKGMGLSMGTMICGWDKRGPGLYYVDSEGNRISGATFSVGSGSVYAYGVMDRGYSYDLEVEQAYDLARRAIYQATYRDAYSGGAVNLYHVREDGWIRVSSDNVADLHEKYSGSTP

[2] = biological target: Proteasome Macropain subunit (Homo sapiens) (UniProt P49721); experiment: Inhibition of human 20S proteasome trypsin like activity using Boc-Leu-Leu-Arg-Arg-AMC as substrate at 20 uM measured over 10 mins by fluorescence assay; conditions: in the assay text read “Boc-Leu-Arg-Arg-AMC” for “Boc-Leu-Leu-Arg-Arg-AMC”
Chain of Proteasome Macropain subunit (Homo sapiens) (P49721 whole entry): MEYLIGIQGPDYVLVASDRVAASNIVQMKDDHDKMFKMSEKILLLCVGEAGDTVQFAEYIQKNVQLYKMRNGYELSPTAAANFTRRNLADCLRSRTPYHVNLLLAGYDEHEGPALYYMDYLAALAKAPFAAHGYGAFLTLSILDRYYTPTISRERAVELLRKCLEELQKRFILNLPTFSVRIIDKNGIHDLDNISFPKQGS
Summary of the method: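 Tryptic activity of human erythrocyte 20S proteasome at 0.0025 mg mL1, 30 °C, in 50 mM Tris pH 7.4, 50 mM NaCl, 0.5 mM EDTA, 0.03% SDS, 7.5% DMSO. Compound at […]. Boc-Leu-Arg-Arg-AMC at […]. Continuous 10-min fluorescence reading (ex 380/em 460 nm) against a DMSO control.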

[3] = biological target: T2, Proteasome Macropain subunit MB1 (Homo sapiens) (UniProt P28074); experiment: Inhibition of human 20S proteasome chymotrypsin like activity using Suc-Leu-Leu-Val-Tyr-AMC as substrate at 20 uM measured over 10 mins by fluorescence assay relative to control
T2 sequence (whole entry): T1 sequence (P28074 whole entry)
Summary of the method: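 Screening run at a single […] inhibitor concentration against purified human erythrocyte 20S proteasome, using an equal amount of DMSO as the negative control. AMC fluorescence read at ex 380/em 460 nm continuously for 10 min.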

[4] = biological target: T3, Proteasome component C5 (Homo sapiens, UniProt P20618); experiment: Inhibition of human 20S proteasome post-glutamyl peptide hydrolyzing activity using Z-Leu-Leu-Glu-AMC as substrate measured over 10 mins by fluorescence assay
T3 sequence (P20618 whole entry): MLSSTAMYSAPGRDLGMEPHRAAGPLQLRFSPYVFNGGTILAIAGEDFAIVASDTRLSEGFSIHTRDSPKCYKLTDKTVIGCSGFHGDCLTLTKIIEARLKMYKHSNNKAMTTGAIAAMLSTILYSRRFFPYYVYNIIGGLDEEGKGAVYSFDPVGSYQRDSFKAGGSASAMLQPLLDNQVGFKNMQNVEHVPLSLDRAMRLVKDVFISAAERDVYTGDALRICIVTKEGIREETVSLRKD

[5] = species: Homo sapiens; experiment: Selectivity ratio of Ki for human 20S proteasome post-glutamyl peptide hydrolyzing activity to Ki for human 20S proteasome chymotrypsin like activity
[6] = Inhibition of bovine pancreatic alpha-chymotrypsin using Suc-Leu-Leu-Val-Tyr-AMC as substrate measured over 10 mins by fluorescence assay; set-up: species or system Bos taurus
Summary of the method: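 Bovine pancreatic alpha-chymotrypsin ([…] as printed) incubated at 20 °C with test compound in 50 mM Tris pH 8.0, 100 mM NaCl, 5 mM EDTA, 7.5% DMSO. Substrate at […] final. Product release followed over 10 min. Ki obtained from progress curves fitted to a 4-parameter IC50 equation and corrected for substrate.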

Row | Compound | Ki [1] [nM] | inhibition [2] | inhibition [3] [%] | Ki [4] | Ratio Ki [5] | Ki [6] [nM]
1 | CC(C)C[C@H](NC(=O)[C@H](Cc1ccccc1)NC(=O)c1cnccn1)B(O)O | – | – | > 40 | – | – | –
2 | CC(C)C[C@H](NC(=O)Cn1ccc2c(c1=O)CCCN2C)B(O)O | 1620 | inactive | > 40 | – | – | –
3 | CC(C)C[C@H](NC(=O)Cn1ccc2ncccc2c1=O)B(O)O | 440 | inactive | > 40 | – | – | –
4 | CCN(CC)c1ccn(CC(=O)N[C@@H](CC(C)C)B(O)O)c(=O)c1 | 800 | inactive | > 40 | – | 5.5 | –
5 | CC(C)C[C@H](NC(=O)[C@H](C)n1ccc2ncccc2c1=O)B(O)O | 1340 | inactive | > 40 | – | 10 | 9160
6 | CC(C)C[C@H](NC(=O)Cn1ccccc1=O)B(O)O | 260 | inactive | > 40 | – | 5.3 | –
7 | CC(C)C[C@H](NC(=O)Cn1cc(Br)c2ncccc2c1=O)B(O)O | 170 | inactive | > 40 | – | – | –
8 | CC(C)C[C@H](NC(=O)Cn1ccc(Nc2ccccc2)cc1=O)B(O)O | 98 | inactive | > 40 | – | 52 | 12700

More lines, now with the values ahead:

Row | Ki [1] [nM] | inhibition [2] | inhibition [3] [%] | Ki [4] | Ratio Ki [5] | Ki [6] [nM] | Compound
9 | 5900 | inactive | > 40 | Not Active | – | – | C=CCN1CCN(c2ccn(CC(=O)N[C@@H](CC(C)C)B(O)O)c(=O)c2)CC1
10 | – | inactive | 30 | – | – | – | CC(C)C[C@H](NC(=O)Cn1ccc(N2CCN(C)CC2)cc1=O)B(O)O
11 | 1450 | inactive | > 40 | – | – | – | CC(C)C[C@H](NC(=O)Cn1ccc(N2CCOCC2)cc1=O)B(O)O
12 | 300 | inactive | > 40 | – | – | – | CC(C)C[C@H](NC(=O)Cn1ccc(N2CCCCC2)cc1=O)B(O)O

Reference: ChEMBL document CHEMBL2384970, “Development of peptidomimetic boronates as proteasome inhibitors” (Eur J Med Chem, 2013)
